Runt-SMMHC FRET: inhibitors of RUNX1 Runt–CBFb-SMMHC binding, primary screen, biochemical, FRET, Cerulean-Runt, Venus-CBFb-SMMHC, uHTS; Runt-related transcription factor 1 (Homo sapiens) + Core-binding factor subunit beta …; Cerulean-Runt/Venus-CBFb-SMMHC FRET ratio 530/480, 1 h; inhibition, % at 20 µM; actives 0.74% (n = 220,000); AID 1434, 2008;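 active = mean inhibition across duplicate retests at 20 µM reaching about 50%, limit read from the data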;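 note: 0% = DMSO wells and 100% = wells with excess untagged CBFb-SMMHC; inhibitors lower the FRET ratio by blocking Runt binding to CBFb-SMMHC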
RanGTP-Impb inh: inhibitors of RanGTP-importin-beta interaction, primary screen, biochemical, FRET, CFP-Ran, YFP-importin-beta, homogeneous | inhibition, % (concentration not given with the values) | AID 2216, 2009 | Ran GTPase (GTP-bound) - importin-beta complex | actives 1.1% (n = 300,000) | cell-free CFP-Ran/YFP-importin-beta FRET ratio;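 active = more than half of the replicate wells show a fall in the fluorescence ratio signal beyond about 16%, limit read from the data, passing the limit was not always enough; inconclusive = exactly half of the replicate wells pass the set limit; inactive = fewer than half of replicates pass the limit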;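 note: 0% = DMSO wells and 100% = Ran loaded with GDP instead of GTP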
Hck Nef HTS: inhibitors of Nef-activated human Hck kinase, primary screen, biochemical, Z-Lyte FRET, 384-well, Hck-YEEI; Tyrosine-protein kinase HCK (Homo sapiens), P08631; Recombinant Hck-YEEI plus Nef, Z-Lyte FRET kinase assay; inhibition, % at 20 µM; actives 0.68% (n = 220,000);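 active = Hck-Nef kinase inhibition above about 50%, limit read from the data; inactive = inhibition below that limit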;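 note: 0% = DMSO with Hck plus Nef and 100% = Hck alone without Nef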
Target sequence (P08631 whole entry, looked up): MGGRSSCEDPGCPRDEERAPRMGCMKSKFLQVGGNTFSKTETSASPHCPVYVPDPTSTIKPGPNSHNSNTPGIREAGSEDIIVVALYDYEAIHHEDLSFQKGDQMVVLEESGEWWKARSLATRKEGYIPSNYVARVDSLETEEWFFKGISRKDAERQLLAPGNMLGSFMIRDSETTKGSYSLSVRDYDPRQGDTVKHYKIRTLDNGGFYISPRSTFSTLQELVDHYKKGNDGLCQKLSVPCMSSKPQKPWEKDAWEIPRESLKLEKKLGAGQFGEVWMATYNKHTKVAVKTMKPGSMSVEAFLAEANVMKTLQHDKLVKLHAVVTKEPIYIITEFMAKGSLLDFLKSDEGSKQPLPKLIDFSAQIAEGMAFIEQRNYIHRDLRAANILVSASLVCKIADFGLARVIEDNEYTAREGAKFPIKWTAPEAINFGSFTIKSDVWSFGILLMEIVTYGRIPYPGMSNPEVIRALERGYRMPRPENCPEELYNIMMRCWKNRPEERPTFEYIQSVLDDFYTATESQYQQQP
Runt-CBFb FRET: inhibitors of RUNX1 Runt–CBFb binding, primary screen, biochemical, FRET, Cerulean-Runt, Venus-CBFb, uHTS; Runt-related transcription factor 1 (Homo sapiens) + Core-binding factor subunit beta …; Cerulean-Runt/Venus-CBFb FRET ratio 530/480, 1 h; actives 0.46% (n = 220,000); inhibition, % at 20 µM;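 active = inhibition over about 50% at 20 µM in the single-dose screen, limit read from the data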;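 note: 0% = DMSO wells and 100% = excess unlabeled CBFb competitor control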
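Assay system: Cerulean-Runt domain fusion protein, energy donor; Signal: fluorescence energy transfer, 422 nm excitation, 530/480 nm emission; Timing: 1 h compound exposure, room temperature; Control set: unlabeled CBFb; Medium: Tris buffer pH 7.5 with salts and BSA; Compound: single test concentration of 20 µM, 1% DMSO final; Probe or stimulus: Venus-CBFb 100 nM.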
RUNX1 CBFb TR: inhibitors of RUNX1 Runt–CBFb binding, biochemical, TR-FRET. TR-FRET RUNX1 Runt domain-CBFb binding. shares compounds with Runt-CBFb FRET. inhibition, % at 20 µM. actives 20% (n = 480); in the data active = inhibition above about 40%
Starred values were filed as active, the others as inactive; i = inactive; ? = inconclusive; nt = not tested or not shown. Most compounds without a hit are left out; they make up all but 1.8% or so of the library.

SMILES	Runt-SMMHC FRET	RanGTP-Impb inh	Hck Nef HTS	Runt-CBFb FRET	RUNX1 CBFb TR
CCSc1nnc(NC(=O)C2CCCN(S(=O)(=O)c3cnc[nH]3)C2)s1 (stereo unspecified)	0.5	-1.6	22.0	64.2*	-10.2
CCOC(=O)C1=C(C)OC(N)=C(C#N)C1C1CCCCC1 (stereo unspecified)	0.3	1.1	-2.4	-5.4	nt
O=C(C1CCC(=O)N(C2CC2)C1)N1CCC(Oc2cccc(C(F)(F)F)c2)CC1 (stereo unspecified)	nt	-5.3	nt	nt	nt
CN1/C(=C\C(=O)c2cccs2)Sc2ccccc21	93.9*	?	49.8	52.5*	-0.1
CCC(=O)NC(=S)NNC(=O)c1ccccc1[N+](=O)[O-]	47.8	-3.4	18.3	50.9*	-19.7
CC(=O)N1CCc2c(sc(NC(=O)Cc3ccccc3)c2C#N)C1	nt	-2.5	nt	nt	nt
COc1ccc(Nc2nc(=O)c3cc([N+](=O)[O-])ccc3s2)cc1	-1.4	-1.4	48.1	1.5	nt
CSCCC(=O)N1CCC(n2nccc2NC(=O)CCc2ccccc2)CC1	nt	-0.2	nt	nt	nt
Cc1ncoc1C(=O)Nc1ncc([N+](=O)[O-])s1	26.6	0.7	-54.7	63.9*	20.0
Cn1c(=S)[nH]c2[nH]c(=O)cnc2c1=O	-7.1	-0.7	-0.3	-86.5	nt
CCOC(=O)c1c(NC(=S)Nc2ccc(OCC)cc2)sc2c1CCN(C)C2	51.9*	18.7*	-54.7	82.4*	13.3
CCCCCCc1cc2cc(C(=O)Nc3ccc(OC)cc3)c(=O)oc2cc1O	102.5	40.7*	28.0	65.3*	-12.4
Cc1nn(C)c(Sc2ccccc2N)c1[N+](=O)[O-]	51.0	-1.4	27.0	54.7*	13.8
COc1ccc(C(=O)N/C=C/n2cnc3cc(C(F)(F)F)ccc32)cc1	4.8	-1.4	26.9	-4.1	nt
Cn1c(=O)[nH]c(=O)c2c1nc(SCCN1CCCCC1)n2CCCc1ccccc1	47.4	nt	1.0	51.8*	i
O=C(O)c1ccccc1C(=O)Nc1n[nH]c(=S)s1	42.9	-0.6	1.5	53.5*	20.5
CN(C)c1ccc(/C=C(/NC(=O)c2ccccc2)C(=O)NCCCn2ccnc2)cc1	nt	-5.2	nt	nt	nt
S=C1CSc2ccccc2N1	11.5	1.9	25.4	52.9*	13.6
COc1ccc(NC(=O)c2cc3ccccc3cc2O)cc1	nt	8.0	nt	nt	nt
COc1ccc(S(=O)(=O)NCCCN2CCCC2=O)cc1OC	nt	0.6	nt	nt	nt
COc1cc(/C=C(\C#N)c2nc3ccccc3[nH]2)cc(Br)c1OCc1ccc(F)cc1	106.3*	5.2	3.9	53.6*	-7.3
Cc1oc(-c2ccc(-c3ccccc3)cc2)nc1CN(CCO)C(C)C	nt	-0.4	nt	nt	nt
CCOC(=O)/C(N=Nc1sc(C(=O)OCC)c(C)c1C(=O)OCC)=C(\C)O	-94.0	-1.9	0.0	-12.8	nt
COc1cc(OC)cc(C(=O)/C=C2\Sc3ccccc3N2C)c1	47.7	1.5	-4.2	56.8*	6.3
Cc1c(NS(=O)(=O)c2ccc3c(c2)CCN3C(=O)C2CC2)c(=O)n(-c2ccccc2)n1C	-8.1	2.3	0.5	56.6*	-10.1
SMILES	Runt-SMMHC FRET	RanGTP-Impb inh	Hck Nef HTS	Runt-CBFb FRET	RUNX1 CBFb TR
O=c1cc(-c2ccc(O)cc2)oc2cc(O)cc(O)c12	nt	7.5	nt	nt	nt
C=CCOCC(O)Cn1c(N2CCCC2)nc2c1c(=O)[nH]c(=O)n2C (stereo unspecified)	nt	-0.4	nt	nt	nt
C/C(=N\Nc1cccc([N+](=O)[O-])c1)c1cc(F)ccc1O	0.1	-5.3	6.8	-2.0	nt
O=C(O)c1ccccc1C(=O)Nc1nccs1	1.3	-1.8	1.5	-0.1	nt
CC1CCC(C(=O)NC(C(=O)NCc2cccnc2)C(C)C)CC1 (stereo unspecified)	-1.5	4.3	4.1	3.1	nt
CN1/C(=C/C(=O)C2CCC2)Sc2ccccc21	25.2	3.6	3.1	51.4*	7.5
Cc1ccc(N2C(=O)C(Cl)=C(N3CCOCC3)C2=O)cc1Cl	53.6*	0.5	33.0	64.8*	19.8
CCCOc1ccccc1-c1nc2c([nH]1)c(=O)[nH]c(=O)n2C	132.7*	74.5*	3.0	75.3*	-12.8

Screens: PubChem BioAssay, several laboratories
